Test results: PMC2213236 (The Journal of Experimental Medicine, 2005)

Assays:
[1] = test system: human CD4^+ T cell clones to proinsulin; type: cell-based; settings: for stimulation of clones by insulin and proinsulin: titrated from 1 μM to 0.1 nM, mean of triplicates ± SEM
Procedure, shortened: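 Clones were cultured in triplicate in IMDM with 5% pooled human serum and irradiated APCs (autologous or HLA-matched PBMCs at 20 Gy, or EBV B-cell lines at 50 Gy). Insulin or proinsulin was used at 10 μg/ml, with anti-HLA DR mAb at 5 μg/ml where indicated. RP-HPLC fractions were tested at 1/400. After 2 d, 3H-thymidine (0.5 μCi/well, 18 h) was added; β-scintillation; mean ± SEM of triplicates.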

[2] = Formation and reduction of the vicinal disulfide bond; type: physicochemical; settings: MS, unpublished data
[3] = test system: proinsulin-specific CD4^+ T cell clones from two healthy HLA DR4^+ donors; test: Proliferation of proinsulin-specific CD4+ T cell clones from healthy donors; type: cell-based, human; settings: 13 clones from two healthy HLA DR4^+ donors (6 and 7 clones); unpublished data
HLA DRB1*0404 = test: HLA DR binding; parameters: species or system human; settings: compared with the serine-substituted homologue
murine T cells = settings: first 14 amino acids of the A-chain of bovine insulin; cited from earlier work
human T cells = settings: first 14 amino acids of the A-chain of bovine insulin; cited from earlier work

For “S-6: serine substituted for the cysteine at A6”, the “proliferation of T cell clones to RP-HPLC fractions” value ([1]; S-6 peptide in similar experiments, unpublished data) was “No fractions stimulated proliferation”.

In the case of “proinsulin: Recombinant human proinsulin produced in-house, shown to be folded correctly and free of endotoxin”, the “stimulation of clones by insulin and proinsulin” value [1] is reported as “stimulated the clones equally”.

For “S-11: analogue peptide with serine substituted for cysteine at position A11 (KRGIVEQSSTSISSL)”, the “effect of TCEP reduction on ability to stimulate the clones” value ([1]; S-11 peptide (1 μM) treated with the disulfide-reducing agent TCEP) was “abolished the ability of S-11 to stimulate the clones” and the “formation of the vicinal disulfide bond” value ([2]; S-11 peptide in culture medium) was “within minutes”.

In the case of “insulin: clinical grade recombinant insulin”, the “HLA DR dependence of the response to insulin” value ([1]; clinical grade recombinant insulin 10 μg/ml, anti-HLA DR mAb 5 μg/ml) is reported as “HLA DR dependent” and the “stimulation of clones by insulin and proinsulin” value [1] is reported as “stimulated the clones equally”.

With KRGIVDQCCTSICSL the “potency relative to the human homologue (fold less potent)” value ([1]; mouse vs human insulin A1-13, 50—0.05 μM peptide) was ~10 -fold less potent.

For KRGIVEQCCTSICSL [KR-A1-13], the “clones proliferating in response to peptide” value [3] was “none”.

With KRGIVEQC-CTSISSL (disulfide) the “effect of the vicinal disulfide bond on binding to HLA DR4” value (HLA DRB1*0404) was “did not alter binding to HLA DR4” and the “effect of dithiothreitol on the vicinal disulfide bond” value ([2]; dithiothreitol treatment, mass increased by 2 Dltons) was “reduced the vicinal disulfide bond”.

In the case of GIVEQCCASVCSLY, the “recognition by T cells after immunization” value (murine T cells) is listed as “recognized” and the “recognition by T cells after immunization” value (human T cells) is listed as “recognized”.
